Among the data in ChEMBL document CHEMBL4371016, “Proline- and Arginine-Rich Peptides as Flexible Allosteric Modulators of Human Proteasome Activity” (J Med Chem, 2019) are IC50, Activity and Ki values, retold here.

Each structure is given as a SMILES string. Residues, ends and D or L forms follow the SMILES beside them.

By IC50 is commonly meant the point on the concentration scale where inhibition reaches its midpoint. In general, Ki refers to a dissociation constant, usually derived from enzyme kinetics or from competition with a known ligand.

Data set [1] deals with T1, Proteasome Macropain subunit MB1 (Homo sapiens, UniProt P28074).
T1 sequence (P28074 whole entry): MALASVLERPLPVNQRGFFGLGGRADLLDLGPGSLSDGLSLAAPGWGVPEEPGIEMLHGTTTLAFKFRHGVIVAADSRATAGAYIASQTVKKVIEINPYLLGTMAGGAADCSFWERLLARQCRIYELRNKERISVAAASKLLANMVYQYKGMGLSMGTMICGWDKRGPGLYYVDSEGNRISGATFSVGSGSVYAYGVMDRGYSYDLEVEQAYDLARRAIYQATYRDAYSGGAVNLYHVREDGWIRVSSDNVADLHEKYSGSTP
The experiment in a line: Negative allosteric modulation of SDS-activated human erythrocytes 20S proteasome chymotrypsin like activity using Suc-LLVY-AMC as substrate measured every 2 mins up to 60 mins by fluorescence assay. An outline of the steps:
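1.4 nM CP (0.001 mg/mL) in 50 mM Tris-HCl pH 8.0, activated with 0.005% SDS where stated, otherwise latent. Suc-LLVY-AMC at 100 μM final. AMC fluorescence read every 2 min up to 60 min at 37 °C. Activity relative to DMSO-treated enzyme, from at least three independent replicates. Peptide stocks 10 mM in DMSO.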

For data set [2], the system named is Fibroblast. The experiment in a line: Cytotoxicity against human primary fibroblasts assessed as effect on cell viability up to 20 uM after 24 hrs by WST1 assay. The data set is classed as cell-based. An outline of the steps: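 Primary human fibroblasts GM04390 in DMEM with 10% heat-inactivated FBS and antibiotics, at 3% O2, 5% CO2, 37 °C; seeded at 100 000 cells/mL, switched to Optimem at 24 h, exposed at 48 h to 0.1–20 μM peptide or DMSO for 24 h. Viability read by WST-1 (10% reagent, 4 h), absorbance 450 nm.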
For orientation: Formazan colour is commonly taken as a measure of viable cells.

In data set [3] the target is T1, Proteasome Macropain subunit MB1. The experiment in a line: Negative allosteric modulation of 10 uM Rpt5-activated human erythrocytes 20S proteasome chymotrypsin like activity using Suc-LLVY-AMC as substrate measured every 1 min up to 60 mins by fluorescence assay. The method in brief:
(§1)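 Suc-LLVY-AMC at 100 μM final. AMC fluorescence read every 1 min for 60 min at 37 °C. Activity relative to DMSO vehicle, at least three independent replicates.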

The target is the same in data set [4]. The experiment in a line: Non-competitive mixed-type inhibition of SDS-activated human erythrocytes 20S proteasome chymotrypsin like activity using Suc-LLVY-AMC as substrate measured every 2 mins up to 60 mins by fluorescence assay. An outline of the steps:
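SDS-activated CP at 1.4 nM. Suc-LLVY-AMC varied from 20 to 200 μM at inhibitor levels of 0.05, 0.1 and 0.2 μM. Fluorescence read kinetically at 37 °C. […] Three independent replicates.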

Data set [5] shares this target. The experiment in a line: Negative allosteric modulation of 1 uM Rpt5-activated human erythrocytes 20S proteasome chymotrypsin like activity using Suc-LLVY-AMC as substrate measured every 1 min up to 60 mins by fluorescence assay. The method in brief:
as §1

As for `CC(C)C[C@H](NC(=O)[C@@H]1CCCN1C(=O)[C@@H]1CCCN1C(=O)[C@@H]1CCCN1C(=O)[C@@H]1CCCN1C(=O)[C@H](CCCNC(=N)N)NC(=O)[C@H](CCCNC(=N)N)NC(=O)[C@@H](N)CCCNC(=N)N)C(=O)N[C@@H](Cc1ccc(O)cc1)C(=O)N[C@@H](C)C(=O)O` (H-RRRPPPPLYA-OH), the concentration for half-maximal inhibition (IC50) result in data set [1] is “Not Active”.

On to `C[C@H](NC(=O)[C@H](Cc1ccc(O)cc1)NC(=O)[C@H](Cc1ccc(O)cc1)NC(=O)[C@@H]1CCCN1C(=O)[C@@H]1CCCN1C(=O)[C@@H]1CCCN1C(=O)[C@@H]1CCCN1C(=O)[C@H](CCCNC(=N)N)NC(=O)[C@H](CCCNC(=N)N)NC(=O)[C@@H](N)CCCNC(=N)N)C(=O)O` (H-RRRPPPPYYA-OH), for which, in data set [2], the Activity result is on record as “Non-Toxic”. Besides, the IC50 result in data set [1] is “Not Active”.

For the compound `CC(C)C[C@H](NC(=O)[C@H](Cc1ccc(O)cc1)NC(=O)[C@@H]1CCCN1C(=O)[C@@H]1CCCN1C(=O)[C@H](CCCNC(=N)N)NC(=O)[C@@H]1CCCN1C(=O)[C@H](CCCNC(=N)N)NC(=O)[C@H](CCCNC(=N)N)NC(=O)[C@@H](N)CCCNC(=N)N)C(=O)N1CCC[C@H]1C(=O)N[C@@H](CCCNC(=N)N)C(=O)N[C@@H](Cc1ccccc1)C(=O)NCC(=O)O` (H-RRRPRPPYLPRFG-OH), the IC50 in data set [1] (read-out: IC50) came out at 99 nM.

Take `CC(C)C[C@H](NC(=O)[C@H](Cc1ccc(O)cc1)NC(=O)[C@@H]1CCCN1C(=O)[C@@H]1CCCN1C(=O)[C@H](CCCNC(=N)N)NC(=O)[C@@H]1CCCN1C(=O)[C@H](CCCNC(=N)N)NC(=O)[C@H](CCCNC(=N)N)NC(=O)[C@@H](N)CCCNC(=N)N)C(=O)N1CCC[C@H]1C(=O)N[C@@H](CCCNC(=N)N)C(=O)N[C@@H](Cc1c[nH]c2ccccc12)C(=O)NCC(N)=O` (H-RRRPRPPYLPRWG-NH2): the concentration for half-maximal inhibition (IC50) in data set [1] (read-out: IC50) is 113 nM.

Consider `CC(C)C[C@H](NC(=O)[C@H](Cc1ccc(O)cc1)NC(=O)[C@@H]1CCCN1C(=O)[C@@H]1CCCN1C(=O)[C@H](CCCNC(=N)N)NC(=O)[C@@H]1CCCN1C(=O)[C@H](CCCNC(=N)N)NC(=O)[C@H](CCCNC(=N)N)NC(=O)[C@@H](N)CCCNC(=N)N)C(=O)N1CCC[C@H]1C(=O)N[C@@H](CCCNC(=N)N)C(=O)N[C@@H](Cc1c[nH]c2ccccc12)C(=O)NCC(=O)O` (H-RRRPRPPYLPRWG-OH), for which the IC50 in data set [1] (read-out: IC50) is 50 nM; in data set [3] it was 500 nM; in data set [5] it was 560 nM. In data set [4], this compound came in with an inhibitory constant (Ki) of 4.8 nM.

As to `CC(C)C[C@H](NC(=O)[C@H](Cc1ccc(O)cc1)NC(=O)[C@H](CCCNC(=N)N)NC(=O)[C@H](CCCNC(=N)N)NC(=O)[C@@H](N)CCCNC(=N)N)C(=O)N1CCC[C@H]1C(=O)N[C@@H](CCCNC(=N)N)C(=O)N[C@@H](Cc1c[nH]c2ccccc12)C(=O)NCC(N)=O` (H-RRRYLPRWG-NH2), the IC50 in data set [1] (read-out: IC50) was 82 nM. In addition, the affinity in data set [4] corresponds to a Ki of 10.1 nM.

Turning to `CC(C)C[C@H](NC(=O)[C@H](Cc1ccc(O)cc1)NC(=O)[C@H](CCCNC(=N)N)NC(=O)[C@H](CCCNC(=N)N)NC(=O)[C@@H](N)CCCNC(=N)N)C(=O)N1CCC[C@H]1C(=O)N[C@@H](CCCNC(=N)N)C(=O)N[C@@H](Cc1c[nH]c2ccccc12)C(=O)NCC(=O)O` (H-RRRYLPRWG-OH), the IC50 in data set [1] (read-out: IC50) stood at 111 nM.
